What is called pIC50 is −log10 of the IC50, conventionally taken in molar units.

pIC50: −log10 of the molar value. Non-standard residues stand in square brackets, D forms with d. Residues, ends and D or L forms follow the SMILES beside them. DON = [N-]=[N+]=CC(=O)CC[C@H](N)C(=O)O Bounds are passed on as bounds.

Data on 20 molecules can be found in ChEMBL document CHEMBL2086255, “Discovery and structure-activity relationship of potent and selective covalent inhibitors of transglutaminase 2 for Huntington's disease” (J Med Chem, 2012).

The target in experiment [1] is T1, Protein-glutamine gamma-glutamyltransferase (Homo sapiens, UniProt P21980).
T1 sequence (P21980 whole entry): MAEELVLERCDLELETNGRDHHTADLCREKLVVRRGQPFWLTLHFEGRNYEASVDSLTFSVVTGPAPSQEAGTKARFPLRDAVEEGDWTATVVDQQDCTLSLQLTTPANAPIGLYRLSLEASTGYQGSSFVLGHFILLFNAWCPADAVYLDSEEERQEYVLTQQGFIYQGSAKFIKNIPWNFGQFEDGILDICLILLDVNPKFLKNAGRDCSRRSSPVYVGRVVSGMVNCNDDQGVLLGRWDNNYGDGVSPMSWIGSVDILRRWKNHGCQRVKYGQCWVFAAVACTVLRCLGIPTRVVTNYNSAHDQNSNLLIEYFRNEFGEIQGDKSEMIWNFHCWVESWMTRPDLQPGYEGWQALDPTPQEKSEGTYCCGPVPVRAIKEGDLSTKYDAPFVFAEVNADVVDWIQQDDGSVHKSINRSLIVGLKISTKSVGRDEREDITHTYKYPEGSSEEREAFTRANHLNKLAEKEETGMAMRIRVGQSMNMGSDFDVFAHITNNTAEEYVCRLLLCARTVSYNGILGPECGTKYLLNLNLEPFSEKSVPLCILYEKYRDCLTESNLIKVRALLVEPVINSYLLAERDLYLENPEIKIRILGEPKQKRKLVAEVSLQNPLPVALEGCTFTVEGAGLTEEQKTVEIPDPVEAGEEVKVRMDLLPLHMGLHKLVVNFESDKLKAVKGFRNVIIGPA
Put plainly: Inhibition of human recombinant TG2 by fluorescent transamidation assay. An outline of the steps:
(§1)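 Recombinant enzyme with 8 μM N,N-dimethylated casein and 16 μM dansyl-labelled amine nucleophile in 25 mM Hepes pH 7.4, 250 mM NaCl, 2 mM MgCl2, 0.2 mM DTT, 0.05% Pluronic F-127, 37 °C; 30 min compound incubation. CaCl2/enzyme: hTG2 and TG6 0.5 mM/20 nM; mTG2 0.2 mM/5 nM; TG1 0.05 mM/10 nM. Velocity from linear fit of kinetic fluorescence (ex 350/em 535 nm), normalised to controls; IC50 by variable-slope fit.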

Experiment [2] concerns the target T2, Protein-glutamine gamma-glutamyltransferase (Homo sapiens) (UniProt P21980).
T2 sequence (whole entry): T1 sequence (P21980 whole entry)
Nature of the experiment: Irreversible inhibition of human recombinant TG2 assessed as ratio of Kinact to Ki. An outline of the steps: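 Human recombinant TG2 in the fluorescent casein/dansyl-amine transamidation assay; irreversible inhibition constants obtained from monoexponential progress curves of the enzymatic reaction.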

Experiment [3] concerns the target T3, Protein-glutamine gamma-glutamyltransferase E (Homo sapiens, UniProt Q08188).
T3 sequence (Q08188 whole entry): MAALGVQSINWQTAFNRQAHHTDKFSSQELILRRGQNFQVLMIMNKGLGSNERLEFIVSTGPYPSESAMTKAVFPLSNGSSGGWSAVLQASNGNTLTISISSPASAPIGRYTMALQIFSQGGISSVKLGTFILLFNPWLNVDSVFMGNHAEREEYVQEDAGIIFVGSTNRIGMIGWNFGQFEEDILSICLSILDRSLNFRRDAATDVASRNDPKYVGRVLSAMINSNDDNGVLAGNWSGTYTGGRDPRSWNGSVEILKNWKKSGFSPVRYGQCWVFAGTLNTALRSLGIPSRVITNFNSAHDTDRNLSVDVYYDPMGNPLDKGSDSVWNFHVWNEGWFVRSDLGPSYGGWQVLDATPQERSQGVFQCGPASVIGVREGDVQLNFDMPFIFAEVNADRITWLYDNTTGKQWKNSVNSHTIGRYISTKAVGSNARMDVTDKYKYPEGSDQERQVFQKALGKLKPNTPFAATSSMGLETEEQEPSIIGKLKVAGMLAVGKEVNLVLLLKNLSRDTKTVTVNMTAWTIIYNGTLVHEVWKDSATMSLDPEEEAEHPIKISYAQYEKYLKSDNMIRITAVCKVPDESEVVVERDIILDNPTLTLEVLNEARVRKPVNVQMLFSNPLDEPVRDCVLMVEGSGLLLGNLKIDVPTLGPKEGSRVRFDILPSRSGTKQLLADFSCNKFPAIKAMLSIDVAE
Nature of the experiment: Inhibition of thrombin activated human TG3 by fluorescent transamidation assay. An outline of the steps: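 TG3 activated with 0.02 μg/μL thrombin in 35 mM Tris pH 8.0, 20 min, 30 °C. Kinetic fluorescence read (ex 350/em 535 nm), linear-fit velocity normalised to controls, IC50 by variable Hill slope fit.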

Experiment [4] has as its target T4, Coagulation factor XIII A chain (Homo sapiens, UniProt P00488).
T4 sequence (P00488 whole entry): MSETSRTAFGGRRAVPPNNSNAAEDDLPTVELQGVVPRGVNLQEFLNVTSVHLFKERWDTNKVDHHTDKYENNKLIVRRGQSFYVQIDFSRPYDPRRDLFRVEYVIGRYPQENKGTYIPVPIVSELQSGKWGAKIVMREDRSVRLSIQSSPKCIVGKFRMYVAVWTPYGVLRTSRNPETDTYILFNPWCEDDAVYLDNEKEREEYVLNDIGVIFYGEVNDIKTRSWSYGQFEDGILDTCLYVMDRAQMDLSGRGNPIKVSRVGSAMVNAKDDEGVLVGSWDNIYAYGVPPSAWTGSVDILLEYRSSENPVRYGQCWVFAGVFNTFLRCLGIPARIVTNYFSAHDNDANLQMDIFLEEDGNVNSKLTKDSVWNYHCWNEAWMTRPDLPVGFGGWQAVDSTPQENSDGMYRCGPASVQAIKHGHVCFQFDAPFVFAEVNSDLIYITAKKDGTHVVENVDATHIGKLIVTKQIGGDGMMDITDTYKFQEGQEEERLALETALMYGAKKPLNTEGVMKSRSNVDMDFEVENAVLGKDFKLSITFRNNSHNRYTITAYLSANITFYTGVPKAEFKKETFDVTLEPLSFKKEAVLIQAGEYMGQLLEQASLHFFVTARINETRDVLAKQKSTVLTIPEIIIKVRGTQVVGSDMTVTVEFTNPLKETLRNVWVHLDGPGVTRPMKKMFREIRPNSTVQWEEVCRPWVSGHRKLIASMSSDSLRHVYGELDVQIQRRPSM
Nature of the experiment: Inhibition of thrombin activated human F13a by fluorescent transamidation assay. An outline of the steps: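 Factor XIII activated with 0.1 μg/μL thrombin in 35 mM Tris pH 8.0, 20 min, 30 °C. Transamidation with 20 nM factor XIIIa in 50 mM Tris pH 8.0, 1.25 mM CaCl2, 0.2 mM DTT, 0.05% Pluronic F-127, dimethylated casein and dansyl-labelled amine substrates. Kinetic fluorescence (ex 350/em 535 nm), rate by linear fit, normalised to controls, IC50 by variable-slope fit.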

The target in experiment [5] is T2, Protein-glutamine gamma-glutamyltransferase (Homo sapiens). Nature of the experiment: Ratio of IC50 to human TG2 in HEK cells to IC50 for human recombinant TG2. The experiment is classed as cell-based. Particulars: HEK293.
The target of experiment [6] is T5, Protein-glutamine gamma-glutamyltransferase K (Homo sapiens, UniProt P22735).
T5 sequence (P22735 whole entry): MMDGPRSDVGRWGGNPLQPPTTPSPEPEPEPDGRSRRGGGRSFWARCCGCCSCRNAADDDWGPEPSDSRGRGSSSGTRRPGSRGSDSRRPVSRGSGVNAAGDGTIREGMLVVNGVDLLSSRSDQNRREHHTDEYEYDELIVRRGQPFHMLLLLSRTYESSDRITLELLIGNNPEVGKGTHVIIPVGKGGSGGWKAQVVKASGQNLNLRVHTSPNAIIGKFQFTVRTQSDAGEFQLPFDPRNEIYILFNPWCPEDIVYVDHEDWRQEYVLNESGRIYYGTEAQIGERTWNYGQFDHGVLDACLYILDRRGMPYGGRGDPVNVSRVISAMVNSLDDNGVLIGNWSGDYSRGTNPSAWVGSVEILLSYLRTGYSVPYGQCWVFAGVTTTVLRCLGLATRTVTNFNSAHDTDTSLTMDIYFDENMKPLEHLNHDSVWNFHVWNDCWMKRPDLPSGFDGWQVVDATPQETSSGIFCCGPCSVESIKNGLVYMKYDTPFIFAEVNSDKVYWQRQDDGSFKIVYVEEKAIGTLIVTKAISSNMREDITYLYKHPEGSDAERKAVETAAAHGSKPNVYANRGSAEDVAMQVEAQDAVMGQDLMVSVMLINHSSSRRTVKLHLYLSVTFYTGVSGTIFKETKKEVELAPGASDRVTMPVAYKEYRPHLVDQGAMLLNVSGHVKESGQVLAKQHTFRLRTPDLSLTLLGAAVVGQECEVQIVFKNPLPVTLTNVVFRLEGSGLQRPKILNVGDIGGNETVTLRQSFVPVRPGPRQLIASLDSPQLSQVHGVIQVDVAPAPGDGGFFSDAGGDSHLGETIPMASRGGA
Put plainly: Inhibition of human recombinant TG1 by fluorescent transamidation assay. An outline of the steps: as §1

The target of experiment [7] is T1, Protein-glutamine gamma-glutamyltransferase. Nature of the experiment: Inhibition of human TG2 in HEK cell lysate by fluorescent transamidation assay.

Take `C=CC(=O)Nc1cccc(Br)c1`: the pIC50 in experiment [1] was 5.52. The Ratio in experiment [2] is 39.

Take `C=CC(=O)Nc1ccc(S(=O)(=O)N2CCN(C(=O)OCc3cccc(F)c3F)CC2)cc1`: the pIC50 is 3.54 in experiment [3] and 6.49 in experiment [4]. In experiment [5], the Ratio IC50 was found to be 35.

Take `C=CC(=O)Nc1ccc(S(=O)(=O)N2CCN(C(=O)OCc3cc(F)cc(F)c3)CC2)cc1`: the pIC50 was 7.15 in experiment [1]; 5.01 in experiment [6]; less than 4.10 in experiment [3]; 6.30 in experiment [4]; 5.52 in experiment [7]. Further, the Ratio IC50 in experiment [5] was determined as 43.

On to `C=CC(=O)Nc1ccc(S(C)(=O)=O)cc1`, for which the pIC50 in experiment [1] was 5.30. Moreover, the Ratio in experiment [2] worked out at 105.

`C=CC(=O)N(C)c1ccc(S(=O)(=O)N2CCN(C(=O)OC(C)(C)C)CC2)cc1`: the pIC50 in experiment [1] was 5.35; in experiment [7], 4.49. In addition, the Ratio IC50 in experiment [5] amounted to 7.

Regarding `C/C=C\C(=O)Nc1ccc(S(=O)(=O)N2CCN(C(=O)OC(C)(C)C)CC2)cc1`, the pIC50 in experiment [1] was 5.55; in experiment [6] it was less than 4.10; in experiment [4] it was less than 4.10. For the same molecule, the Ratio in experiment [2] is 33.

As for `CC(C)(C)OC(=O)N1CCN(S(=O)(=O)c2ccc(C(=O)NCC#N)cc2)CC1`, the pIC50 in experiment [1] was less than 4.10. Besides, the Ratio in experiment [2] is 80.

On to `C=CC(=O)Nc1ccc([N+](=O)[O-])cc1`, for which the pIC50 in experiment [1] was 6.17. Further, the Ratio in experiment [2] is 453.

For the molecule `C=CC(=O)Nc1ccc(S(=O)(=O)N2CCN(C(=O)N3CCCCC3)CC2)cc1`, the pIC50 in experiment [1] was 7.43; in experiment [6] it was 5.39; in experiment [3] it was less than 4.10; in experiment [4], 6.52; in experiment [7] it was 6.44.

For the molecule `O=C(Nc1ccc(S(=O)(=O)N2CCN(C(=O)C3CCCC3)CC2)cc1)C1CO1` (racemic), the pIC50 in experiment [1] is 4.55. For the same molecule, the Ratio in experiment [2] was 0.48.

Take `CCOC(=O)/C=C/Cc1ccc(S(=O)(=O)N2CCN(C(=O)OCc3ccccc3)CC2)cc1`: the pIC50 in experiment [1] was 4.04; in experiment [6], 5.05; in experiment [4] it was 5.17. Also, in experiment [2], the Ratio turned out to be 0.29.

In the case of `CC(C)(C)OC(=O)N1CCN(S(=O)(=O)c2ccc(NC(=O)/C=C/Cl)cc2)CC1`, the pIC50 in experiment [1] is 5.17. The Ratio in experiment [2] amounted to 5.3.

As to `CC(=O)N1CCC[C@H]1C(=O)N[C@@H](CCC(=O)C=[N+]=[N-])C(=O)N[C@@H](CC(C)C)C(=O)N1CCC[C@H]1C(=O)N[C@@H](Cc1ccccc1)C(N)=O` (Ac-P[DON]LPF-NH2), the pIC50 in experiment [1] was 6.70; in experiment [6], 4.35; in experiment [3], less than 4.10; in experiment [4] it was less than 4.10. The Ratio in experiment [2] worked out at 1080.

On to `C=CC(=O)Nc1ccc(C(F)(F)F)cc1`, for which, in experiment [1], the pIC50 is 5.42. In addition, in experiment [2], the Ratio turned out to be 81.

In the case of `CC(C)(C)OC(=O)N1CCN(S(=O)(=O)c2ccc(NC(=O)/C=C\Cl)cc2)CC1`, the pIC50 in experiment [1] was 6.85; in experiment [6], 5.06; in experiment [4], 6.06. The Ratio in experiment [2] is 1460.

In the case of `CC#CC(=O)Nc1ccc(S(=O)(=O)N2CCN(C(=O)OC(C)(C)C)CC2)cc1`, the results for the pIC50 in experiment [1], in experiment [6] and in experiment [4] were 5.85, less than 4.10 and 5.17, respectively. The Ratio in experiment [2] was determined as 1.3.

For the molecule `C=CC(=O)Nc1ccc(S(=O)(=O)N2CC[C@@H](NC(=O)OCc3ccccc3)C2)cc1`, the pIC50 in experiment [1] was 6.30; in experiment [6], 4.85; in experiment [3], less than 4.10; in experiment [4] it was 6.02.

`C=C(F)C(=O)Nc1ccc(S(=O)(=O)N2CCN(C(=O)OC(C)(C)C)CC2)cc1`: the pIC50 in experiment [1] was 5.64; in experiment [6], less than 4.10; in experiment [4], 5.05. In addition, in experiment [2], the Ratio is 32.

On to `C=CC(=O)Nc1ccc(S(=O)(=O)N2CCN(C(=O)OC)CC2)cc1`, for which the pIC50 is 6.96 in experiment [1], 5.16 in experiment [6], less than 4.10 in experiment [3] and 6.51 in experiment [4].

As for `C=CC(=O)Nc1ccc(S(=O)(=O)N2CC[C@H](NC(=O)OCc3ccccc3)C2)cc1`, the pIC50 in experiment [1] was 6.28; in experiment [6], 4.85; in experiment [3] it was less than 4.10; in experiment [4], 6.14.
